Test system: U2OS
Experiment: Multiplex assay against U2OS
Assay type: toxicity, cell-based
Conditions: human
How it was run: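 Cells were classed with CellPathfinder machine-learning gating, first as Hoechst high-intensity objects or normal cells, then (normal cells) as healthy, pyknosed or fragmented nuclei, and finally (pyknosed cells) as mitotic or apoptotic. Staining of live cells at seeding used Hoechst33342, BioTracker Green Microtubule Cytoskeleton Dye, MitoTracker Red and Annexin V Alexa Fluor 680, with imaging on a CQ1 microscope at 37°C and 5% CO2 after compound addition. Tubulin, mitochondrial-mass and membrane-permeability phenotypes are per cents of healthy-nucleus cells.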

[1] = 12 h, 1 µM, compound concentration 1 uM, replicate 1
[2] = 12 h, 1 µM, compound concentration 1 uM, replicate 2
[3] = 12 h, 10 µM, compound concentration 10 uM, replicate 1
[4] = 12 h, 10 µM, compound concentration 10 uM, replicate 2
[5] = 24 h, 1 µM, compound concentration 1 uM, replicate 1
[6] = 24 h, 1 µM, compound concentration 1 uM, replicate 2
[7] = 24 h, 10 µM, compound concentration 10 uM, replicate 1
[8] = 24 h, 10 µM, compound concentration 10 uM, replicate 2
[9] = 48 h, 1 µM, compound concentration 1 uM, replicate 1
[10] = 48 h, 1 µM, compound concentration 1 uM, replicate 2
[11] = 48 h, 10 µM, compound concentration 10 uM, replicate 1
[12] = 48 h, 10 µM, compound concentration 10 uM, replicate 2

COc1cc(Nc2ncc3c(n2)-c2ccc(Cl)cc2C(c2c(F)cccc2OC)=NC3)ccc1C(=O)O [ALISERTIB]
Population Apoptotic (%) [1]: 63% | Population Fragmented Nuclei (%) [1]: 23% | Population Healthy Nuclei (%) [1]: 65% | Population Hoechst High Intensity Objects (%) [1]: 1% | Population Membrane Permeable-Phenotype (%) [1]: 4% | Population Mitochondria Different-Phenotype (%) [1]: 3% | Population Mitotic Cells (%) [1]: 36% | Population Normal (%) [1]: 98% | Population Pyknosed Nuclei (%) [1]: 10% | Population Tubulin-Different-Phenotype (%) [1]: 3% | Population Apoptotic (%) [2]: 71% | Population Fragmented Nuclei (%) [2]: 35% | Population Healthy Nuclei (%) [2]: 55% | Population Hoechst High Intensity Objects (%) [2]: 4% | Population Membrane Permeable-Phenotype (%) [2]: 8% | Population Mitochondria Different-Phenotype (%) [2]: 4% | Population Mitotic Cells (%) [2]: 28% | Population Normal (%) [2]: 95% | Population Pyknosed Nuclei (%) [2]: 8% | Population Tubulin-Different-Phenotype (%) [2]: 11% | Population Apoptotic (%) [3]: 79% | Population Fragmented Nuclei (%) [3]: 31% | Population Healthy Nuclei (%) [3]: 57% | Population Hoechst High Intensity Objects (%) [3]: 3% | Population Membrane Permeable-Phenotype (%) [3]: 11% | Population Mitochondria Different-Phenotype (%) [3]: 5% | Population Mitotic Cells (%) [3]: 20% | Population Normal (%) [3]: 96% | Population Pyknosed Nuclei (%) [3]: 11% | Population Tubulin-Different-Phenotype (%) [3]: 4% | Population Apoptotic (%) [4]: 71% | Population Fragmented Nuclei (%) [4]: 12% | Population Healthy Nuclei (%) [4]: 82% | Population Hoechst High Intensity Objects (%) [4]: 2% | Population Membrane Permeable-Phenotype (%) [4]: 5% | Population Mitochondria Different-Phenotype (%) [4]: 1% | Population Mitotic Cells (%) [4]: 28% | Population Normal (%) [4]: 97% | Population Pyknosed Nuclei (%) [4]: 5% | Population Tubulin-Different-Phenotype (%) [4]: 0% | Population Apoptotic (%) [5]: 78% | Population Fragmented Nuclei (%) [5]: 26% | Population Healthy Nuclei (%) [5]: 64% | Population Hoechst High Intensity Objects (%) [5]: 1% | Population Membrane Permeable-Phenotype (%) [5]: 9% | Population Mitochondria Different-Phenotype (%) [5]: 4% | Population Mitotic Cells (%) [5]: 21% | Population Normal (%) [5]: 98% | Population Pyknosed Nuclei (%) [5]: 8% | Population Tubulin-Different-Phenotype (%) [5]: 5% | Population Apoptotic (%) [6]: 75% | Population Fragmented Nuclei (%) [6]: 20% | Population Healthy Nuclei (%) [6]: 63% | Population Hoechst High Intensity Objects (%) [6]: 2% | Population Membrane Permeable-Phenotype (%) [6]: 6% | Population Mitochondria Different-Phenotype (%) [6]: 2% | Population Mitotic Cells (%) [6]: 25% | Population Normal (%) [6]: 97% | Population Pyknosed Nuclei (%) [6]: 15% | Population Tubulin-Different-Phenotype (%) [6]: 2% | Population Apoptotic (%) [7]: 84% | Population Fragmented Nuclei (%) [7]: 30% | Population Healthy Nuclei (%) [7]: 55% | Population Hoechst High Intensity Objects (%) [7]: 4% | Population Membrane Permeable-Phenotype (%) [7]: 13% | Population Mitochondria Different-Phenotype (%) [7]: 5% | Population Mitotic Cells (%) [7]: 15% | Population Normal (%) [7]: 95% | Population Pyknosed Nuclei (%) [7]: 13% | Population Tubulin-Different-Phenotype (%) [7]: 4% | Population Apoptotic (%) [8]: 90% | Population Fragmented Nuclei (%) [8]: 12% | Population Healthy Nuclei (%) [8]: 77% | Population Membrane Permeable-Phenotype (%) [8]: 9% | Population Mitochondria Different-Phenotype (%) [8]: 4% | Population Mitotic Cells (%) [8]: 9% | Population Pyknosed Nuclei (%) [8]: 9% | Population Tubulin-Different-Phenotype (%) [8]: 5% | Population Apoptotic (%) [9]: 85% | Population Fragmented Nuclei (%) [9]: 28% | Population Healthy Nuclei (%) [9]: 59% | Population Hoechst High Intensity Objects (%) [9]: 3% | Population Membrane Permeable-Phenotype (%) [9]: 6% | Population Mitochondria Different-Phenotype (%) [9]: 5% | Population Mitotic Cells (%) [9]: 14% | Population Normal (%) [9]: 96% | Population Pyknosed Nuclei (%) [9]: 12% | Population Tubulin-Different-Phenotype (%) [9]: 3% | Population Apoptotic (%) [10]: 78% | Population Fragmented Nuclei (%) [10]: 29% | Population Healthy Nuclei (%) [10]: 53% | Population Membrane Permeable-Phenotype (%) [10]: 11% | Population Mitochondria Different-Phenotype (%) [10]: 6% | Population Mitotic Cells (%) [10]: 21% | Population Pyknosed Nuclei (%) [10]: 17% | Population Tubulin-Different-Phenotype (%) [10]: 4% | Population Apoptotic (%) [11]: 88% | Population Fragmented Nuclei (%) [11]: 34% | Population Healthy Nuclei (%) [11]: 44% | Population Hoechst High Intensity Objects (%) [11]: 9% | Population Membrane Permeable-Phenotype (%) [11]: 16% | Population Mitochondria Different-Phenotype (%) [11]: 9% | Population Mitotic Cells (%) [11]: 11% | Population Normal (%) [11]: 90% | Population Pyknosed Nuclei (%) [11]: 21% | Population Tubulin-Different-Phenotype (%) [11]: 9% | Population Fragmented Nuclei (%) [12]: 16% | Population Healthy Nuclei (%) [12]: 70% | Population Hoechst High Intensity Objects (%) [12]: 5% | Population Membrane Permeable-Phenotype (%) [12]: 7% | Population Mitochondria Different-Phenotype (%) [12]: 3% | Population Normal (%) [12]: 94% | Population Pyknosed Nuclei (%) [12]: 13% | Population Tubulin-Different-Phenotype (%) [12]: 2%

From ChEMBL document CHEMBL5058577, “EUbOPEN Chemogenomics Library 2 (Multiplex)” (2022)
